Source: PubChem BioAssay (several laboratories)
Most compounds without a hit are left out; they make up all but 2% or so of the library.
Arrestin-AP2 inh = human beta-arrestin and AP2 interaction inhibition. FITC-arrestin peptide / GST-AP2 beads, flow cytometry; AP2 beta2 appendage carries R879A mutation. inhibition, % at 10 µM. 340,000 compounds, 0.31% hits;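 active = inhibition above a set limit, near 3 SD of compounds lacking own fluorescence, cut at about 54% in these data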;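 note: plate controls were DMSO wells for no effect and 5 µM unlabelled arrestin peptide for full effect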
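System: GST-AP2 R879A glutathione beads | Also added: FITC-arrestin peptide, 50 nM | Times: 12 min plus 1 h, RT | Signal: Bead flow cytometry, FITC channel | Buffer or medium: PBS with 0.05% Tween 20 and 0.1% BSA | Read-out basis: Percent drop in bead-associated FITC signal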
GRK2 inh = blocks RNA aptamer binding to human GRK2; P25098; bead flow cytometry, FAM-aptamer displacement from GRK2; inhibition of aptamer binding, % at 10 µM; 330,000 compounds, 0.59% hits; AID 488847;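 active = inhibition of aptamer binding above 40%, roughly 3 SD of noise, on plates passing a quality check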;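 note: median bead fluorescence of bound FAM aptamer so fluorescent compounds give negative values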
Target sequence (P25098 whole entry, looked up): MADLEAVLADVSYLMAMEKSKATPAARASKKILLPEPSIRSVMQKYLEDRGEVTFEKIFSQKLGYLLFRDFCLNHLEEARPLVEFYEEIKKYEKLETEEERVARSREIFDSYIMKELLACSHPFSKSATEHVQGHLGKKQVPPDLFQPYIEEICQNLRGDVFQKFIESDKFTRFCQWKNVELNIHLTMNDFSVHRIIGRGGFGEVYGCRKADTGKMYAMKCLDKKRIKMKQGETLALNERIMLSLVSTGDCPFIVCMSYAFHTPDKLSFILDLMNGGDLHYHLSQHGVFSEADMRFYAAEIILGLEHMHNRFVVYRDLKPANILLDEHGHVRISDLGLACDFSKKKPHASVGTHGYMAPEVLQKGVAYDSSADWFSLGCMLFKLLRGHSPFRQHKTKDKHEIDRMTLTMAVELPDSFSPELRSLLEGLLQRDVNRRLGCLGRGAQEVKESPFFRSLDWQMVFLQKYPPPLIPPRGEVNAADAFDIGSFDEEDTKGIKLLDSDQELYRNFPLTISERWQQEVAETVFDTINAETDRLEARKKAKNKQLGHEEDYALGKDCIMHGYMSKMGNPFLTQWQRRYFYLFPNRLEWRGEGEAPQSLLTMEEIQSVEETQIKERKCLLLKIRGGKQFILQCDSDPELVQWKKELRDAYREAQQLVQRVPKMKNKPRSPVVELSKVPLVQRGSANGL
B2AR ag = agonists of human beta-2 adrenergic receptor inducing internalization. Am2.2-beta2AR cells, FAP receptor internalization, flow cytometry. response, % (test concentration not listed). 340,000 compounds, 0.43% hits. AID 504454;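 active = response above a set limit, near 3 SD of response in nonfluorescent compounds, cut at about 42% in these data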
TAG inh = reduces triacylglycerol accumulation in H9c2 cells. 230,000 compounds, 0.66% hits. Nile Red lipid (TAG) fluorescence; cells loaded with 200 µM oleic acid. AID 651582. inhibition, % at 12.5 µM;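 active = pattern-corrected inhibition of lipid staining of at least 50% with the nuclear-stain viability signal not falling by more than 50%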;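 note: 0% = DMSO wells and 100% = triacsin C control wells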
NTR1 agonist = NTR1 (human) agonism. NTR1-U2OS beta-arrestin-GFP spot imaging, agonist mode. activation, % at 20 µM. 330,000 compounds, 0.17% hits. AID 493036;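 active = activation at or above 40% of the spot to cytoplasm intensity ratio, with at least 20 cells analyzed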;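 note: 0% = DMSO without peptide and 100% = 100 nM NTR1 peptide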
Lipid droplet = modulators of hepatic lipid droplet formation; AML12 mouse hepatocytes, oleate lipid droplets, BODIPY imaging; 240,000 compounds, 0.4% hits; inhibition, % at 6.5 µM;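 active = lipid droplet intensity inhibited by at least 50%, with more than 500 cells counted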
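Material: mouse AML12 hepatocyte cell line, fixed after treatment; Timing: compound with oleate, overnight; Technique: high-content imaging of BODIPY-stained droplets and DAPI nuclei; Probe or stimulus: oleate, 100 µM final; Dosing: compound at 6.5 µM only.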
Beta2AR ag CP1 = human beta-2 adrenergic receptor agonism, cherry pick | percent response (surface receptor), % at 10 µM | AID 540358 | 1,100 compounds, 25% hits | shares compounds with B2AR ag | Am2.2-beta2AR cells, FAP surface receptor, flow cytometry; active compounds read low;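 active = surface receptor percent response at or below 58%, roughly 3 SD from nonfluorescent compounds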
FAP fluor counter = fluorescence artifact in beta-2AR agonist FAP counterscreen. calls only at 10 µM. shares compounds with B2AR ag. 1,100 tested, under 10 active. Am2.2 cells, FAP fluorogen flow cytometry; active compounds read low;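 active = percent response below a set limit in fluorescence channel 1 and below 50% in channel 8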
The depositor's hits bear a star; i = inactive; ? = inconclusive; / = not tested or not shown; + = active, no number.

SMILES	Arrestin-AP2 inh	GRK2 inh	B2AR ag	TAG inh	NTR1 agonist	Lipid droplet	Beta2AR ag CP1	FAP fluor counter
O=C1NC(=O)N2CCSC2(Cc2ccccc2)N1 (configuration not stated)	-1.5	/	1.7	-15.9	/	/	/	/
CC(C)(C)c1ccc(OCC(=O)Nc2ccc(-c3nc4cccnc4o3)cc2)cc1	5.3	3.0	109.6*	17.6	0.6	4.2	40.4*	i
Cc1cccc(S(=O)(=O)Nc2ccc(-c3cn4ccccc4n3)cc2)c1	10.0	0.0	78.9*	/	-0.1	23.8	131.1	i
O=c1c(-c2ccccc2)c(O)c2ccccc2n1-c1ccccc1	0.8	1.0	-11.3	/	0.4	/	/	/
CCNC(=O)C1(C)CCN(C(=O)c2ccc(N(C)C)cc2)C1 (configuration not stated)	/	/	/	-1.6	/	/	/	/
CCOc1cccc2sc(N(CCCN(C)C)C(=O)c3ccc(S(=O)(=O)N(C)Cc4ccccc4)cc3)nc12	-3.2	0.0	29.6	3.3	35.2	6.6	/	/
CNC(=S)N/N=C(\C)c1ccc(Cl)s1	31.6	0.0	-2.7	/	3.5	1.9	103.4	i
Cc1cccc(NC(=O)c2nc[nH]c2C(=O)NCCN(CCNC(=O)c2[nH]cnc2C(=O)Nc2cccc(C)c2)CCNC(=O)c2[nH]cnc2C(=O)Nc2cccc(C)c2)c1	8.9	0.0	0.9	/	3.6	/	/	/
CCC(=O)N1C(Cc2ccccc2)COC1(C)C (configuration not stated)	-6.7	6.0	-0.6	/	2.7	-7.7	104.8	i
CCn1cnc2scc(-c3ccccc3)c2c1=O	-2.4	2.0	-19.6	-7.2	4.3	-8.7	/	/
Cc1ncc(CN2CCCC(C(=O)Nc3ccc(-c4cccc(F)c4)cc3)C2)s1 (configuration not stated)	13.1	0.0	50.7*	-2.4	1.1	10.8	24.6*	i
O=C(CCCOc1ccccc1)Nc1ccc(Cl)c(S(=O)(=O)N2CCOCC2)c1	-0.5	0.0	5.2	-14.0	1.3	/	/	/
Cc1n[nH]c(=S)c2nn(-c3cccc(Cl)c3)c(C)c12	/	/	/	/	/	16.0	/	/
CCOc1ccc(NC(=O)CC2C(=O)N(c3cccc(OC)c3)C(=O)N2CCOC)cc1 (configuration not stated)	-4.2	1.0	-3.6	-0.7	2.3	-0.6	/	/
COc1ccc(CNC(C)CCc2ccccc2)cc1 (configuration not stated)	-10.1	0.0	-1.9	/	-0.7	-7.2	/	/
COc1cc(OC)cc(C(=O)Oc2c(CN3CCOCC3)cc(Cl)c3cccnc23)c1	24.1	2.0	-4.9	85.0	2.3	0.9	88.7	i
COc1cc(NC(=O)c2ccc3c(c2)OCO3)ccc1NC(=O)c1ccco1	-4.6	1.0	-0.6	42.1	-2.6	4.2	112.3	i
CC(CNC(=O)COC(=O)c1ccco1)c1ccccc1 (configuration not stated)	2.1	2.0	-6.1	13.1	-0.6	/	/	/
COc1ccc(-c2cc(C)no2)cc1S(=O)(=O)N1CC(=O)Nc2ccccc21	29.5	3.0	14.4	/	1.1	-2.0	/	/
CN1CCC=C(C(=O)N2c3ccccc3Sc3ccc(Cl)cc32)C1	46.7	0.0	-16.8	18.0	-0.2	11.6	/	/
Cc1ccc(S(=O)(=O)Cc2nnnn2-c2ccccc2)cc1	-5.7	15.0	-1.2	-15.9	1.0	9.5	/	/
CCCCNc1c(-c2ccc(SC(C)CC)cc2)nc2cnccn12 (configuration not stated)	6.2	0.0	-30.9	-0.3	33.2	/	/	/
COc1ccc(CN2CCC(Oc3ccc(C(=O)N4CCCCC4)cc3)CC2)cc1C	36.1	0.0	33.3	12.5	0.4	4.6	85.0	i
O=C(CN1CCc2ccccc2C1)Nc1ccccc1N1CCCCCC1	5.3	0.0	110.0*	/	19.6	-32.5	96.7	i
O=C(CCSc1ccc(Br)cc1)c1ccc(O)cc1	3.8	4.0	1.2	/	5.7	1.5	/	/
SMILES	Arrestin-AP2 inh	GRK2 inh	B2AR ag	TAG inh	NTR1 agonist	Lipid droplet	Beta2AR ag CP1	FAP fluor counter
Cc1cc(N2CCN(C)CC2)ccc1NC(=O)c1c2c(nc3ccccc13)CCN(Cc1ccccc1)C2	13.2	0.0	50.6*	71.9	20.2	-18.0	11.1*	+
CCOC(=O)c1c(C)[nH]c(C)c1C(=O)COC(=O)C1CC(=O)N(CCc2ccccc2)C1 (configuration not stated)	0.9	0.0	-0.1	-7.6	-1.6	/	/	/
Cc1nc2ccc(-c3nc4cc(N)ccc4o3)cc2[nH]1	-4.3	0.0	42.7*	28.9	-1.2	22.4	117.8	i
OC(CNCc1ccccc1)c1ccccc1 (configuration not stated)	-5.8	0.0	-4.8	1.8	0.2	3.2	109.7	i
CCn1c2ccccc2c2cc(Nc3cc(C)nc4ncnn34)ccc21	0.7	5.0	42.0*	35.7	5.1	?	58.5	i
O=C(C(c1ccccc1)c1ccccc1)N1CCN(c2ccccn2)CC1	-0.4	3.0	113.3*	-6.9	2.6	-3.9	15.6*	i
OC(CNCc1cccc(Cl)c1)c1ccccc1 (configuration not stated)	14.6	0.0	-7.5	1.6	-1.3	5.4	114.8	i
CC(C)Cn1nc(NS(=O)(=O)c2ccccc2)c2cc3ccccc3nc21	27.0	0.0	0.8	/	-1.5	/	127.5	i
O=C(c1ccc(OC2CCN(Cc3cccc(OCCO)c3)CC2)cc1)N1CCCC1	-15.5	3.0	2.1	/	3.4	-14.7	111.1	i
O=C(CCS(=O)(=O)c1ccccc1)N(CCCN1CCOCC1)c1nc2c(F)cccc2s1	-2.1	0.0	111.2*	21.6	15.2	/	81.9	i
O=C(Cn1nc(-c2ccccc2)ccc1=O)Nc1ccc(NC(=O)c2ccccn2)cc1	10.9	0.0	125.0*	14.6	-1.0	-2.3	26.2*	i
CCN(CC)CCCNC(=O)c1nn2c(C(F)(F)F)cc(-c3ccccc3)nc2c1Cl	4.8	0.0	-6.6	20.6	-1.3	0.7	/	/
C=CCn1c(SCC(=O)Nc2ccc(-c3nc4ccc(C)cc4s3)cc2)nnc1-c1ccncc1	4.2	0.0	57.5*	/	6.3	6.0	104.0	i
COC(CNC(=O)c1cccnc1)OC	-15.2	2.0	4.5	12.6	-0.2	-2.9	/	/
COc1ccc(CNCCC(c2ccc(OC)cc2)c2ccccc2OC)cc1 (configuration not stated)	-3.6	0.0	16.1	/	2.2	0.9	90.5	i
Cc1nn(-c2ccccn2)c2nc(-c3cccs3)cc(C(=O)NCc3ccco3)c12	6.4	0.0	43.4*	/	5.9	29.3	73.0	i
CC1CCN(C(=O)C(C)Sc2nc(-c3ccccc3)cc(C(F)(F)F)n2)CC1 (configuration not stated)	5.7	0.0	14.6	/	7.8	-10.0	111.0	i
CCc1noc(C)c1C(=O)OCC(=O)Nc1nc(-c2ccc(F)c(F)c2)cs1	1.6	0.0	7.2	1.5	0.9	/	/	/
